# Test results taken from PMC4383680 (Nature, 2015).
# “Also recorded” adds a separate entry of the source. No end group written: not given here.
# Experiments:
# [1] = tested on: PVN MC4R neurons; experiment: Firing frequency of PVN MC4R neurons; assay type: cell-based, mouse
# In short: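 Slices from MC4R-GFP mice, 200 μm, cut at 44–49°, held in oxygenated ACSF at 31 °C. AgRP applied to the bath. Cells held around −50 mV so they fire spontaneously. Firing frequency counted for 3 min before peptide and for 3 min at 7–11 min after, then compared.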
# [2] = target: T1, MC4R (Homo sapiens, UniProt P32245); experiment: β-arrestin recruitment; assay type: cell-based; details: increasing concentrations, PathHunter, 90 min, 37 °C
# [3] = target: MC4R + Kir7.1 (M125R) in HEK293 cells (Homo sapiens, UniProt P32245); assay type: cell-based
# [4] = tested on: PVN MC4R neurons; experiment: Voltage clamp; assay type: cell-based, mouse
# [5] = tested on: PVN MC4R neurons; experiment: Current clamp membrane potential of PVN MC4R neurons, hypothalamic slices; assay type: cell-based, mouse; details: for amplitude of α-MSH depolarization at higher concentration of salt: BaCl2 >1 mM, CsCl >2.5 mM; for effect of BaCl2 or CsCl on α-MSH induced depolarization: external, various concentrations
# In short: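 MC4R-GFP mouse hypothalamic slices, 200 μm, cut at 44–49° to horizontal in near-freezing oxygenated aCSF and kept in oxygenated ACSF at 31 °C. α-MSH (250 nM) bath-applied. Continuous current clamp with membrane potential held at −55 to −60 mV to prevent spontaneous firing. Potential averaged over 3 min before peptide versus a 3 min window 7–11 min after. Zero-ATP internal at pH 7.2, 298 mosmol/kg.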
# [6] = tested on: MC4R - Gαi; experiment: Coupling of MC4R to Gαi; assay type: cell-based; details: Extended Data Fig. 6a–c
# [7] = tested on: inward rectifying K+ (Kir) channels; details: at concentrations that block other Kir channels; ref [12]; cited from earlier work
# [8] = tested on: D1 dopamine receptor in PVN neurons; experiment: D1 receptor mediated depolarization of PVN neurons; assay type: cell-based, mouse; details: 5 μM SKF83822
# In short: (§1)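 Mouse hypothalamic slices, 200 μm, cut at 44–49° from horizontal in oxygenated near-freezing aCSF and transferred to oxygenated ACSF at 31 °C. PVN neurons recorded in whole cell mode. Cells accepted only with holding current ≤30 pA at −70 mV, large rebound spikes, ability to fire, and no blebbing or visible nucleus.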
# [9] = tested on: μ-opioid receptor in PVN MC4R neurons; experiment: μ-opioid; assay type: cell-based, mouse; details: DAMGO 10 μM; for effect on DAMGO response: GTPγS 1.5 mM or gallein 25 μM
# In short: as §1
# [10] = target: 3HA-MC4R (melanocortin-4 receptor) (human) (UniProt P32245)
# [11] = target: T1, MC4R; experiment: Intracellular cAMP / MC4R coupling to Gαs; assay type: cell-based; details: Fig. 4a
# T1 sequence (P32245 whole entry): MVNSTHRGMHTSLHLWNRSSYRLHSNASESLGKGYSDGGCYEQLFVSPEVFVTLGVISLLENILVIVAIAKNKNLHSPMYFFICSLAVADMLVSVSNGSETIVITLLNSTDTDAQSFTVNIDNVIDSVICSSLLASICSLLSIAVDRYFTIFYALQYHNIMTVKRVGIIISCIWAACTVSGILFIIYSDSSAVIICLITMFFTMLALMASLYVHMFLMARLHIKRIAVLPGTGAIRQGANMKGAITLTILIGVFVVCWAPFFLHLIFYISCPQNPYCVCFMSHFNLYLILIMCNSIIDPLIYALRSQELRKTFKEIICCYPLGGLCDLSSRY
# Chain of MC4R + Kir7.1 (M125R) in HEK293 cells (P32245 whole entry, stated change not applied): as the sequence (P32245 whole entry) above
# Chain of 3HA-MC4R (melanocortin-4 receptor) (human) (P32245 whole entry): as above
molecule,measurement,setting,value
"CSCC[C@@H]1NC(=O)[C@H](C)NC(=O)[C@H]([C@@H](C)O)NC(=O)CNC(=O)[C@H](CC(C)C)NC(=O)[C@H](CCCCN)NC(=O)[C@H](CCCNC(=N)N)NC(=O)[C@@H]2CSSC[C@@H]3NC(=O)[C@@H]4CCCN4C(=O)[C@H](C(C)C)NC(=O)[C@H](CCC(N)=O)NC(=O)[C@H](CCC(N)=O)NC(=O)CNC(=O)[C@H](CC(C)C)NC(=O)[C@@H]4CSSC[C@H](NC(=O)[C@H]([C@@H](C)O)NC(=O)[C@H](C)NC(=O)[C@H](CSSC[C@@H](C(=O)N[C@@H](CO)C(=O)N[C@@H](CCCNC(=N)N)C(=O)N[C@H](C(=O)O)[C@@H](C)O)NC(=O)[C@@H]5CCCN5C(=O)[C@H](CC(N)=O)NC1=O)NC(=O)[C@@H]1CCCN1C(=O)[C@H](CC(=O)O)NC(=O)[C@H](CSSC[C@H](NC(=O)[C@H](CCCNC(=N)N)NC(=O)[C@H](CCCNC(=N)N)NC(=O)[C@H](CO)NC(=O)[C@@H](N)CO)C(=O)N[C@@H](C(C)C)C(=O)N[C@@H](CCCNC(=N)N)C(=O)N[C@@H](CC(C)C)C(=O)N[C@@H](Cc1c[nH]cn1)C(=O)N[C@@H](CCC(=O)O)C(=O)N[C@@H](CO)C(=O)N4)NC3=O)C(=O)N[C@@H](Cc1ccc(O)cc1)C(=O)N[C@H]1CSSC[C@H](NC(=O)[C@H](Cc3ccccc3)NC(=O)[C@H](C)NC(=O)[C@H](CC(N)=O)NC(=O)[C@H](Cc3ccccc3)NC(=O)[C@H](Cc3ccccc3)NC(=O)[C@H](CCCNC(=N)N)NC1=O)C(=O)N[C@@H](Cc1ccc(O)cc1)C(=O)N2 [AgRP, Agouti-related protein]",effect on firing activity,"[1]; AgRP, cells held around −50 mV",inhibiting their firing activity
same,β-arrestin recruitment,[2],did not appear to; also recorded: without any effect
same,duration of increase of Tl+ flux,"[3]; low dose AgRP 1 nM, data not shown",up to 24 h
same,effect on K+ current of PVN MC4R neurons,[4],generates hyperpolarizing current by opening of inward rectifying K^+ channels; also recorded: increases the density of an inward rectifying K^+ current
same,reversal potential of AgRP-activated current,"[4]; AgRP 50 nM, 20 mM external K+",−46.7 +/− 3.0 mV
same,increase of membrane conductance,"[4]; AgRP 50 nM, 20 mM external K+, n=6",75%
same,membrane potential response,"[5]; 100 nM AgRP, bath application, current clamp, **p<0.01",hyperpolarized PVN MC4R neurons; also recorded: hyperpolarizing response
same,coupling to Gαi,[6],"did not appear to couple the MC4R to the cAMP inhibitory G protein, Gαi"
[Ba+2].[Cl-].[Cl-] [BaCl2],sensitivity of Kir7.1 to external salt,[7],resistant
same,amplitude of α-MSH depolarization at higher concentration of salt,[5],increased amplitude
same,effect of BaCl2 or CsCl on α-MSH induced depolarization,[5]; current clamp,not blocked in higher concentrations; also recorded: persisted
[Cl-].[Cs+] [CsCl],sensitivity of Kir7.1 to external salt,[7],resistant
same,amplitude of α-MSH depolarization at higher concentration of salt,[5],increased amplitude
same,effect of BaCl2 or CsCl on α-MSH induced depolarization,[5]; current clamp,not blocked in higher concentrations; also recorded: persisted
Nc1nc2c(ncn2[C@@H]2O[C@H](COP(=O)(O)OP(O)(O)=S)[C@@H](O)[C@H]2O)c(=O)[nH]1 [GDPβS],effect on D1 (SKF83822) mediated depolarization,[8]; 5 mM GDPβS intrapipette,blocks the depolarization and firing activity induced by SKF83822; also recorded: blocked D1 mediated depolarization
same,effect on α-MSH induced depolarization,"[5]; 5 mM GDPβS, intrapipette",fails to block the α-MSH – induced depolarization; also recorded: failed to block α-MSH induced depolarization of PVN MC4R neurons
Nc1nc2c(ncn2[C@@H]2O[C@H](COP(=O)(O)OP(=O)(O)OP(O)(O)=S)[C@@H](O)[C@H]2O)c(=O)[nH]1 [GTPγS],effect on DAMGO response,[9],does block the hyperpolarization induced by μ-opioid agonist
same,effect on α-MSH induced firing or depolarization,"[5]; GTPγS 1.5 mM, whole cell",ineffective in blocking neuronal firing or depolarization; also recorded: fails to block the depolarization induced by α-MSH
"CCCCCCCC(=O)OC[C@H](COP(=O)(O)O[C@@H]1[C@H](O)[C@H](O)[C@@H](OP(=O)(O)O)[C@H](OP(=O)(O)O)[C@H]1O)OC(=O)CCCCCCC [PI(4,5)P2 diC8]",effect on α-MSH induced depolarization,"[5]; 100 μM PI(4,5)P2 diC8 in zero ATP internal solution",significantly increased the amplitude of the α-MSH induced depolarization; also recorded: potentiated the α-MSH-induced response
C=CCN1CCc2c(cc(O)c(O)c2Cl)C(c2cccc(C)c2)C1 (stereo not shown) [SKF83822],depolarization of PVN neurons by D1 agonist,[8],causes depolarization of PVN neurons; also recorded: depolarized PVN neurons
Nc1ncnc2c1ncn2C1CCCO1 (stereo not shown) [SQ22536],effect on α-MSH induced depolarization,"[5]; SQ22536 25 μM, adenylyl cyclase inhibition",fails to block depolarizing effects of α-MSH; also recorded: failed to block α-MSH induced depolarization
N#CC(=C(/N)Sc1ccccc1N)/C(C#N)=C(/N)Sc1ccccc1N [U0126],effect on α-MSH induced increase in firing frequency,"[1]; U0126 1 μM, whole cell",ineffective in blocking neuronal firing or depolarization; also recorded: fails to block α-MSH -induced increase in firing frequency
Cc1ccc(OCC(O)Cn2c(=N)n(Cc3ccccc3)c3ccccc32)cc1 (stereo not shown) [VU573],inhibition of depolarizing effect of α-MSH,"[5]; 15 μM VU573, 250 nM α-MSH",~ 80%
O=[N+]([O-])c1ccc(CN2CCOCCOCCN(Cc3ccc([N+](=O)[O-])cc3)CCOCC2)cc1 [VU590],effect of Kir blocker on α-MSH induced depolarization,"[5]; 250 nM α-MSH, blocker concentration not given",blocked
O=C1OC2(c3ccccc31)c1ccc(O)c(O)c1Oc1c2ccc(O)c1O [gallein],effect on DAMGO response,[9],blocks the effects of DAMGO
same,effect on α-MSH induced firing or depolarization,"[5]; gallein 25 μM, Gβγ blocker",ineffective in blocking neuronal firing or depolarization; also recorded: fails to inhibit α-MSH induced depolarization
DAMGO,effect of DAMGO on membrane potential,[9],hyperpolarization
miniAgRP (AgRP 87-120) (from UniProt O00253 87-120) (peptide),"stimulation of Kir7.1 activity, potency",[10],1.7e-07
"miniAgRP: AgRP analogue, AgRP87-120 (87-122); synthesized, purified and folded by authors (CVRLHESCLGQQVPCCDPCATCYCRFFNAFCYCR; ends and bridges not checked; also: folded, disulfide pairing not given here; UniProt O00253 87-120, looked up, fragment)",potency in inhibition of MC4R coupling to Gαs,[11],"retains normal affinity for MC4R, and potency in inhibition of MC4R coupling to Gαs"
same,coupling of MC4R to Kir7.1,[3]; Fig. 4b,lost its ability to couple MC4R to Kir7.1
"SSRRCVRLHESCLGQQVPCCDPCATCYCRFFNAFCYCRKLGTAMNPCSRT (domain or fragment, ends and bridges not checked; cysteine pairing not given here) [wtAgRP (83-132)]","stimulation of Kir7.1 activity, potency",[10],3.6e-09
